The source made the active and inactive calls. The rule behind the calls is not given here.
Assays:
[1] = target: T1, RAC-alpha serine/threonine-protein kinase (Homo sapiens, UniProt P31749); assay: Inhibition of Akt1 (unknown origin) using ATP/eNOS as substrate preincubated for 5 mins followed by substrate addition measured after 30 mins by fluorescence polarization assay
HL-60 = assay: Antiproliferative activity against human HL60 cells after 72 hrs by MTT assay; format: functional, cell-based; settings: HL-60, 72 h
Summary of the method: (§1)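 MTT assay: cells seeded at 4000 per well, attached overnight, exposed to compound over 1.0–100.0 range for 72 h. MTT then added, 4 h more at 37 °C. Formazan dissolved in DMSO, absorbance at 570 nm. Triplicate wells in three independent experiments. IC50 from dose-effect analysis.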

HCT-116 = assay: Antiproliferative activity against human HCT116 cells after 72 hrs by MTT assay; format: functional, cell-based; settings: HCT-116, 72 h; summary of the method: as §1
OVCAR-8 [2] = assay: Antiproliferative activity against human OVCAR8 cells after 72 hrs by MTT assay; format: functional, cell-based; settings: OVCAR-8, 72 h; summary of the method: as §1
[3] = target: T1, RAC-alpha serine/threonine-protein kinase; assay: Inhibition of Akt1 (unknown origin) using ATP/eNOS as substrate at 10 uM preincubated for 5 mins followed by substrate addition measured after 30 mins by fluorescence polarization assay
Summary of the method: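 Competitive fluorescence polarization kinase assay. 4 ng Akt1 in 2.5× kinase buffer (62.5 mM Tris-HCl pH 7.5, 25 mM MgCl₂, 12.5 mM β-glycerophosphate, 0.25 mM Na₃VO₄, 5 mM DTT) preincubated with DMSO vehicle or compound for 5 min at room temperature. ATP/eNOS substrate cocktail then added. Reaction stopped with 50 mM EDTA (pH 8.0), activity read per kit instructions. Single-point inhibition measured at 10.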

[4] = Inhibition of Drak (unknown origin); set-up: species or system Homo sapiens
[5] = target: T2, Serine/threonine-protein kinase B-raf (Homo sapiens, UniProt P15056)
[6] = target: T1, RAC-alpha serine/threonine-protein kinase; assay: Inhibition of Akt1 in human OVCAR8 cells assessed as effect on total GSK3beta level at 1 uM by Western blotting analysis; format: cell-based; settings: OVCAR-8
Summary of the method: (§2)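 OVCAR-8 cells treated, washed with ice-cold PBS, lysed in buffer with NaF, β-glycerophosphate and PMSF. Lysate cleared at 13,000 rpm for 30 min at 4 °C, protein measured by Bradford. 40–80 of lysate protein run on SDS-PAGE and transferred to nitrocellulose. Blots probed with primary antibodies, then HRP secondaries, detected by ECL.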

[7] = target: T1, RAC-alpha serine/threonine-protein kinase; assay: Inhibition of Akt1 in human OVCAR8 cells assessed as GSK3beta phosphorylation at 1 uM by Western blotting analysis; format: cell-based; settings: OVCAR-8; summary of the method: as §2
[8] = target: T3, Aurora kinase A (Homo sapiens) (UniProt O14965); assay: Inhibition of Aurora A (unknown origin) at 0.8 ug/ml
T3 sequence (whole entry): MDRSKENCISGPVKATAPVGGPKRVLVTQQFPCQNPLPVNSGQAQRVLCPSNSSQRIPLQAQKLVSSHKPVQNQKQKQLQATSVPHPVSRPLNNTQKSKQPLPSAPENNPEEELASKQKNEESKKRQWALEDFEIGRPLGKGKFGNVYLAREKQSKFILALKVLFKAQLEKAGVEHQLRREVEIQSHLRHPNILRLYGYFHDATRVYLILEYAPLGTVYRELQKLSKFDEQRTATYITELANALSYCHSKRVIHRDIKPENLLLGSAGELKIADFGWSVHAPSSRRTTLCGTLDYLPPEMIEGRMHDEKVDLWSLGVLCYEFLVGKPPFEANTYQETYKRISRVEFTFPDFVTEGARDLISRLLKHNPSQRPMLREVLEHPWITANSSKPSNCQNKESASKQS

[9] = target: T1, RAC-alpha serine/threonine-protein kinase; assay: Inhibition of Akt1-mediated phosphorylation at Ser473 in human OVCAR8 cells at 1 uM by Western blotting analysis; format: cell-based; settings: OVCAR-8; summary of the method: as §2
OVCAR-8 [10] = assay: Induction of apoptosis in human OVCAR8 cells assessed as accumulation at sub-G1 phase at 20 uM after 48 hrs by annexin V-FITC/propidium iodide staining-based FACS flow cytometric analysis (reference value: 1.2%); format: functional
Summary of the method: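 OVCAR-8 cells (5 × 10⁴ cells/ml, 5 ml) grown in 25 cm² flasks, treated with vehicle or compound for 48 h. Cells harvested, washed twice with ice-cold PBS, stained with annexin V-FITC/propidium iodide, analysed by flow cytometry.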

Homo sapiens = species: Homo sapiens; assay: Inhibition of Drak (unknown origin) at 0.8 ug/ml
[11] = target: T4, Inhibitor of nuclear factor kappa-B kinase subunit beta (Homo sapiens) (UniProt O14920); assay: Inhibition of IKKbeta (unknown origin) at 0.8 ug/ml
T4 sequence (whole entry): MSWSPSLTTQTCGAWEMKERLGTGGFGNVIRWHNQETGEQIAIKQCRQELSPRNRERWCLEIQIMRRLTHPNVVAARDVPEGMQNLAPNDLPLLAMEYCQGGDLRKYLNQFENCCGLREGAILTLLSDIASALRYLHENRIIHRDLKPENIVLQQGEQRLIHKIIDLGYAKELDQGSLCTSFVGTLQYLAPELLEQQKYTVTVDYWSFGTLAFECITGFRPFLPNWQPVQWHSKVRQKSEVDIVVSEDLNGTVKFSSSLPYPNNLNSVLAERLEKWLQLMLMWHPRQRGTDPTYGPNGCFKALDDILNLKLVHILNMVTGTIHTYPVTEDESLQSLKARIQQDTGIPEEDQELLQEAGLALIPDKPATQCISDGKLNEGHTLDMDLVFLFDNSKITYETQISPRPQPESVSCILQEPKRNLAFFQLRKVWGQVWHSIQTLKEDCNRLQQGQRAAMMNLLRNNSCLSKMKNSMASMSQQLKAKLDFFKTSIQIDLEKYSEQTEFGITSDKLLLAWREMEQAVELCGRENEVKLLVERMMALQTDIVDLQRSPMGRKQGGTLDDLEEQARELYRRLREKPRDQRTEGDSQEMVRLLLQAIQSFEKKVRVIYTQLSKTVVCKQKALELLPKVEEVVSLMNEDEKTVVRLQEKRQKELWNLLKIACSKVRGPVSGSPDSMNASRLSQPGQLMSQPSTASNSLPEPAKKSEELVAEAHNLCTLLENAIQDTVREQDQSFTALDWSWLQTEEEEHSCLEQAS

[12] = target: Tyrosine-protein kinase JAK2 (Homo sapiens) (UniProt O60674); assay: Inhibition of JAK2 (unknown origin) at 0.8 ug/ml
[13] = target: Tyrosine-protein kinase SYK (Homo sapiens) (UniProt P43405); assay: Inhibition of SYK (unknown origin) at 0.8 ug/ml
[14] = target: T2, Serine/threonine-protein kinase B-raf; assay: Inhibition of BRAF1 (unknown origin)
[15] = target: Glycogen synthase kinase-3 beta (Homo sapiens) (UniProt P49841); assay: Inhibition of GSK3beta (unknown origin) at 0.8 ug/ml
Chain of Glycogen synthase kinase-3 beta (Homo sapiens) (P49841 whole entry, looked up): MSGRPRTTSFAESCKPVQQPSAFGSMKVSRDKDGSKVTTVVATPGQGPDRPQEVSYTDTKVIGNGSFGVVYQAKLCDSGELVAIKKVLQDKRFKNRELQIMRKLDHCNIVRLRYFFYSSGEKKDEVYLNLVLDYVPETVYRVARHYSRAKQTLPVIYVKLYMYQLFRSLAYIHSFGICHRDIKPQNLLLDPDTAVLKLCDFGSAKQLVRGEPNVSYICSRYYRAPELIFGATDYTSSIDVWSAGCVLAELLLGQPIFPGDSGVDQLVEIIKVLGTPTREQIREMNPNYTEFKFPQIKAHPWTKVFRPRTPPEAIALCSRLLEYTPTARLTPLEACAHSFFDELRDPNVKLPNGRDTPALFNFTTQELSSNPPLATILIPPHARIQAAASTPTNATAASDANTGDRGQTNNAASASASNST

T1 sequence (P31749 whole entry): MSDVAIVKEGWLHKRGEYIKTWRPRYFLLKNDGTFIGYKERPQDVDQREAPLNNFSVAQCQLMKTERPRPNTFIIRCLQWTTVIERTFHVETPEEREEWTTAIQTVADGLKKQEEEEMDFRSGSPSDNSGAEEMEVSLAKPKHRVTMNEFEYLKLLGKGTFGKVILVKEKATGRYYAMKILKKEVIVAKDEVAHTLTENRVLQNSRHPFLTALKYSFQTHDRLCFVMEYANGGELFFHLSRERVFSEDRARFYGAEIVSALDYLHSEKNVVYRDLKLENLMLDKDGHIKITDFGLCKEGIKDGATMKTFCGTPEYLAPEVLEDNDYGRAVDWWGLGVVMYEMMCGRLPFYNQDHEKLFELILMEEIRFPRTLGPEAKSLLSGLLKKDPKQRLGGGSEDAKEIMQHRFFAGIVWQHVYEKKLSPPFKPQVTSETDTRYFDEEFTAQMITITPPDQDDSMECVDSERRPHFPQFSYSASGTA
T2 sequence (P15056 whole entry): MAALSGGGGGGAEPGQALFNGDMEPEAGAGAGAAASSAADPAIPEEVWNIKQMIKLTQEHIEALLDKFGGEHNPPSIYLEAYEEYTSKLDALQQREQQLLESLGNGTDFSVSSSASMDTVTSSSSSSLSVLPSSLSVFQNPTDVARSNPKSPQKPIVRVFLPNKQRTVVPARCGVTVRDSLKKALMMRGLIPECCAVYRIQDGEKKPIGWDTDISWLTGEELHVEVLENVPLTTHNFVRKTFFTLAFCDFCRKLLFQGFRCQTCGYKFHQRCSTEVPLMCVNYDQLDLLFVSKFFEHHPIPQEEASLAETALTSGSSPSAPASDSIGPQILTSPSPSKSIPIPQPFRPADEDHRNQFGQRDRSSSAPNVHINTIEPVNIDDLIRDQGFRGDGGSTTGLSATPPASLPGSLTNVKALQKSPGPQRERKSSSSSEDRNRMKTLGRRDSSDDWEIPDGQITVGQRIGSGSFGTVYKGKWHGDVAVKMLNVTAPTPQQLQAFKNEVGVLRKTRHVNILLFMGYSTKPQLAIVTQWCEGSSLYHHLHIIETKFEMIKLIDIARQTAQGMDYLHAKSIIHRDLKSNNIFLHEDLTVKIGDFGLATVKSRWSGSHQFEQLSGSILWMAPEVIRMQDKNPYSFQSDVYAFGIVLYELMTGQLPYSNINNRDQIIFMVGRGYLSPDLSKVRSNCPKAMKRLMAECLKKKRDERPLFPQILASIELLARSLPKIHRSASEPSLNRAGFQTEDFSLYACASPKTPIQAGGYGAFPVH
Chain of Tyrosine-protein kinase JAK2 (Homo sapiens) (O60674 whole entry): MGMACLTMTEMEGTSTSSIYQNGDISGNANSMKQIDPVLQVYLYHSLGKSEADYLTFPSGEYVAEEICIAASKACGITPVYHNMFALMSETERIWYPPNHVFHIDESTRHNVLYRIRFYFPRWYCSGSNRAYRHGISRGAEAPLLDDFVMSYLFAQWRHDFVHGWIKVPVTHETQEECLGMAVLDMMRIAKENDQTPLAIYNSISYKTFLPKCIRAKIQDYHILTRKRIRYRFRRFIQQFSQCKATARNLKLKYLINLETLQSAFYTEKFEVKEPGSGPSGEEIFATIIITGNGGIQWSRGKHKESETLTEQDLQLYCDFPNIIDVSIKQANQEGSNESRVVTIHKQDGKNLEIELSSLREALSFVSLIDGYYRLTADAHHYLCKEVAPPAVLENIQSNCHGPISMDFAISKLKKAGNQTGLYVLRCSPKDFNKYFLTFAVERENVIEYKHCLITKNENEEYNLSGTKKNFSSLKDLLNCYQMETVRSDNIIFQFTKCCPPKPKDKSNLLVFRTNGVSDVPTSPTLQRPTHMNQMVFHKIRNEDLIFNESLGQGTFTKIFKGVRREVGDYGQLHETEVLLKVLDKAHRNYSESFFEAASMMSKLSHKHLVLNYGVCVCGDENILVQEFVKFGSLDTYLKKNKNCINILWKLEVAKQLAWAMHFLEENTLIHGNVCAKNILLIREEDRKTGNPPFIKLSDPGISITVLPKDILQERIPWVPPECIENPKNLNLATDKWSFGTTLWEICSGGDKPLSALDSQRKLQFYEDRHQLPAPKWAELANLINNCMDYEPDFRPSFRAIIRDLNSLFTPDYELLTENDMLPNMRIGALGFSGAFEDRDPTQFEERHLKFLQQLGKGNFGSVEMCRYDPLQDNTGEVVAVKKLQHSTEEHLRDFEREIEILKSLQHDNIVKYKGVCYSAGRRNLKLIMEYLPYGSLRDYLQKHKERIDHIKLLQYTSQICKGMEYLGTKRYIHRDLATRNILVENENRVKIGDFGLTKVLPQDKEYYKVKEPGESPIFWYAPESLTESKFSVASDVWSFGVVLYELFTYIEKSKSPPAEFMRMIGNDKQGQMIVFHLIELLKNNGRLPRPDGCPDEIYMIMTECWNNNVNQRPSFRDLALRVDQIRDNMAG

SMILES	IC50 [1] [nM]	IC50 (HL-60) [µM]	IC50 (HCT-116) [µM]	IC50 (OVCAR-8 [2]) [µM]	also measured
CC(C)NC(c1ccc(Cl)cc1)c1ccc(-c2ccncc2)cc1 (stereo unspecified)	220	13.9	17.3	22.8	
Clc1ccc(C(NCc2ccccc2)c2ccc(-c3ncnc4[nH]cnc34)cc2)cc1 (stereo unspecified)	740	12.1	16.2	12.5	
CC(C)CNC(c1ccc(Cl)cc1)c1ccc(-c2cccnc2)cc1 (stereo unspecified)					inhibition [3]: 10%
CN[C@@H]1C[C@H]2O[C@@](C)([C@@H]1OC)n1c3ccccc3c3c4c(c5c6ccccc6n2c5c31)C(=O)NC4 [STAUROSPORINE]					IC50 [4]: 26 nM; IC50 [5]: 0.015 µM
NCCNC(c1ccc(Cl)cc1)c1ccc(-c2cn[nH]c2)cc1 (stereo unspecified)	820		10.7	11.1	
CC(C)CNC(c1ccc(Cl)cc1)c1ccc(-c2cn[nH]c2)cc1 (stereo unspecified)	900	5.4	14.1	8.1	
CC(C)(C)NC(c1ccc(Cl)cc1)c1ccc(-c2cn[nH]c2)cc1 (stereo unspecified)	38	5.3	8.9	8.1	inhibition [6]: inactive; inhibition [7]: Active; inhibition [8]: 28.3%; inhibition [9]: Active; Activity (OVCAR-8 [10]): 66.8%; inhibition (Homo sapiens): 12%; inhibition [11]: 1.8%; inhibition [12]: 19.5%; inhibition [13]: 0.98%; IC50 [14]: 880 nM; inhibition [15]: 7.2%
Clc1ccc(C(NC2CCCCC2)c2ccc(-c3ncnc4[nH]cnc34)cc2)cc1 (stereo unspecified)	640	11	14.4	8.6	
CC(C)CNC(c1ccc(Cl)cc1)c1ccc(-c2ncnc3nc[nH]c23)cc1 (stereo unspecified)	740	5.3	7.7	9.9	
O=S(=O)(NCCNC/C=C/c1ccc(Br)cc1)c1cccc2cnccc12		11.4	15.7	10.5	
Clc1ccc(C(NC2CC2)c2ccc(-c3ncnc4[nH]cnc34)cc2)cc1 (stereo unspecified)	470	11.9	13.4	30.6	
Clc1ccc(C(NC2CCCCC2)c2ccc(-c3cccnc3)cc2)cc1 (stereo unspecified)					inhibition [3]: 20%
CC(C)CNC(c1ccc(Cl)cc1)c1ccc(-c2ccncc2)cc1 (stereo unspecified)	1430	3.3	15.5	16.3	
CC(C)(C)NC(c1ccc(Cl)cc1)c1ccc(-c2ccncc2)cc1 (stereo unspecified)	170	3.9	14.4	16.1	
Clc1ccc(C(NC2CC2)c2ccc(-c3cn[nH]c3)cc2)cc1 (stereo unspecified)	480	7.8	15.6	7.9	
Clc1ccc(C(NCc2ccccc2)c2ccc(-c3ccncc3)cc2)cc1 (stereo unspecified)	1250	12.5	16.3	18.5	
Clc1ccc(C(NCc2ccccc2)c2ccc(-c3cn[nH]c3)cc2)cc1 (stereo unspecified)	1320	5.3	8.3	11.9	
OCCNC(c1ccc(Cl)cc1)c1ccc(-c2cn[nH]c2)cc1 (stereo unspecified)	650		27.6	34.7	
Clc1ccc(C(NC2CCCCC2)c2ccc(-c3cn[nH]c3)cc2)cc1 (stereo unspecified)	1100	2.1	26.8	5.5	
CC(C)NC(c1ccc(Cl)cc1)c1ccc(-c2cn[nH]c2)cc1 (stereo unspecified)	370	10.7	11.6	12.2	
CC(C)(C)NC(c1ccc(Cl)cc1)c1ccc(-c2cccnc2)cc1 (stereo unspecified)					inhibition [3]: 19%
CC(C)NC(c1ccc(Cl)cc1)c1ccc(-c2ncnc3nc[nH]c23)cc1 (stereo unspecified)	160	13.2	8.5	17	
Clc1ccc(C(NC2CCCCC2)c2ccc(-c3ccncc3)cc2)cc1 (stereo unspecified)	1260	3.2	12.4	15.6	
Clc1ccc(C(Nc2ccccc2)c2ccc(-c3ccncc3)cc2)cc1 (stereo unspecified)					inhibition [3]: 26%
Clc1ccc(C(Nc2ccccc2)c2ccc(-c3cn[nH]c3)cc2)cc1 (stereo unspecified)					inhibition [3]: 29%

From ChEMBL document CHEMBL3112393, “Structure-based design, synthesis and biological evaluation of diphenylmethylamine derivatives as novel Akt1 inhibitors” (Eur J Med Chem, 2014)
